For one molecule, EC50, %max and fold change (FC) results are on record in ChEMBL document CHEMBL3352313 (J Med Chem, 2014).

Experiment [1] has as its target Muscarinic acetylcholine receptor M3 (Rattus norvegicus, UniProt P08483). The experiment can be described thus: Activity at rat muscarinic acetylcholine receptor subtype 3 expressed in CHO cells by calcium mobilization assay. In kind it is functional, cell-based. The method in brief: (§1)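 Muscarinic subtype selectivity by fluorescence calcium mobilization in highly expressing CHO lines with similar receptor levels; Gi/o-coupled M2 and M4 cells co-transfected with chimeric Gqi5 to couple to Ca2+ mobilization. Read-outs are PAM EC50 and ACh max response. Mean ± SEM of at least three independent determinations.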
In general terms: Calcium flux is commonly read through the fluorescence of an indicator in the cells.

The target of experiment [2] is T1, Muscarinic acetylcholine receptor M4 (Homo sapiens, UniProt P08173).
T1 sequence (P08173 whole entry): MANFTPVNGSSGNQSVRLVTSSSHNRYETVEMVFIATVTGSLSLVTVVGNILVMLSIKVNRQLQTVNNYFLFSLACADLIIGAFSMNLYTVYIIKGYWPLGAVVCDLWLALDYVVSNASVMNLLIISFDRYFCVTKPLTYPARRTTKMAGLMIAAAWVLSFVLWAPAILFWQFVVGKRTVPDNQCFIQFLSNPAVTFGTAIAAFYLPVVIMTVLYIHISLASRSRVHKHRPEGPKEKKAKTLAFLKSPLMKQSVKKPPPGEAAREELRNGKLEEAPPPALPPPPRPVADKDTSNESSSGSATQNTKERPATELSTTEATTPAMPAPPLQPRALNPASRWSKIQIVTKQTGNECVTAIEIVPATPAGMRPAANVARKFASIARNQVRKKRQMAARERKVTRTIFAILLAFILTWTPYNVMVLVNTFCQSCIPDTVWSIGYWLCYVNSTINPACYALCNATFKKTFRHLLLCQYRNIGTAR
The experiment can be described thus: Activity at human muscarinic acetylcholine receptor subtype 4 expressed in CHO cells co-transfected with chimeric Gqi5 by calcium mobilization assay. In kind it is functional, cell-based. The method in brief: as §1

The target of experiment [3] is T2, Muscarinic acetylcholine receptor M5 (Homo sapiens, UniProt P08912).
T2 sequence (P08912 whole entry): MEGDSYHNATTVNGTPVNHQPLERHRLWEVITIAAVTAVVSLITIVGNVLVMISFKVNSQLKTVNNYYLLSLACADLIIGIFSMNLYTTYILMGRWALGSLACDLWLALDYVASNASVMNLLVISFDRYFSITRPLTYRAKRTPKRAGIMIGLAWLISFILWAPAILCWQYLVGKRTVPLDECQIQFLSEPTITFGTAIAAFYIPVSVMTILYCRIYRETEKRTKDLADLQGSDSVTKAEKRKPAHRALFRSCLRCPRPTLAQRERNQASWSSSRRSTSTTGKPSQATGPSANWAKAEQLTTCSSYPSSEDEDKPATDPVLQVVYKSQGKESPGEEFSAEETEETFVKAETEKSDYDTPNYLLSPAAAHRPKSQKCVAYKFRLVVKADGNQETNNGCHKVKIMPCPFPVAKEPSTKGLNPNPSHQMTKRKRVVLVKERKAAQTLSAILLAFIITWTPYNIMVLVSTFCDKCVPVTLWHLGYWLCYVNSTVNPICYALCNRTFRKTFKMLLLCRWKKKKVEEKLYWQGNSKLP
The experiment can be described thus: Positive allosteric modulator activity at human muscarinic acetylcholine receptor subtype 5 expressed in CHO cells by calcium mobilization assay. In kind it is functional, cell-based. The settings on record: read-out: EC50.

Experiment [4] deals with T3, Muscarinic acetylcholine receptor M5 (Homo sapiens) (UniProt P08912).
T3 sequence (whole entry): T2 sequence (P08912 whole entry)
The experiment can be described thus: Displacement of [3H]NMS from human muscarinic acetylcholine receptor subtype 5 expressed in CHO cell membranes assessed as radioligand binding level by scintillation counting method.

Experiment [5] deals with T4, Muscarinic acetylcholine receptor M4 (Rattus norvegicus, UniProt P08485).
T4 sequence (P08485 whole entry): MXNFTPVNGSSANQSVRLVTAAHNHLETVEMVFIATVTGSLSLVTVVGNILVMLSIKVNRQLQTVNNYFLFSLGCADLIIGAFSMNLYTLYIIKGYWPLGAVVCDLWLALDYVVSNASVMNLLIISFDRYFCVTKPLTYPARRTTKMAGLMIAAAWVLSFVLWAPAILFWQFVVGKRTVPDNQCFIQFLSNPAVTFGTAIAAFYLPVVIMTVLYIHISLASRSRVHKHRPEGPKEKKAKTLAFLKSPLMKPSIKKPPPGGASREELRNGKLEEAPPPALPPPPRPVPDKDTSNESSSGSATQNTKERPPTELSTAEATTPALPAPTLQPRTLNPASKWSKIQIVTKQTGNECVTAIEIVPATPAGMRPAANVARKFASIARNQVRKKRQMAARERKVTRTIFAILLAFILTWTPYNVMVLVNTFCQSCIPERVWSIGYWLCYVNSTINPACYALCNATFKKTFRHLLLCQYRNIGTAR
The experiment can be described thus: Activity at rat muscarinic acetylcholine receptor subtype 4 expressed in CHO cells co-transfected with chimeric Gqi5 by calcium mobilization assay. Type of experiment: functional, cell-based. The method in brief: as §1

The target in experiment [6] is T5, Muscarinic acetylcholine receptor M1 (Rattus norvegicus, UniProt P08482).
T5 sequence (P08482 whole entry): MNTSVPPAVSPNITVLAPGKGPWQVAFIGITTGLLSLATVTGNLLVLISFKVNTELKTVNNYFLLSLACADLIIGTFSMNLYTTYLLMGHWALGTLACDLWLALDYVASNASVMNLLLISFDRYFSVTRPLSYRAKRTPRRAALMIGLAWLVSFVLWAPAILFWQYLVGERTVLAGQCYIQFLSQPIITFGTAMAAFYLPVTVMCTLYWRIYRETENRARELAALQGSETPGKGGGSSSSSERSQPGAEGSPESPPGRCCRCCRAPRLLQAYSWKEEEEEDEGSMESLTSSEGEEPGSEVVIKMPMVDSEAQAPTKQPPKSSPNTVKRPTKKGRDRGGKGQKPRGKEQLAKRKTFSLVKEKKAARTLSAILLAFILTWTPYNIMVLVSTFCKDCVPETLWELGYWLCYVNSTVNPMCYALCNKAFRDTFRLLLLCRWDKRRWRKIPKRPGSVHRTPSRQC
The experiment can be described thus: Activity at rat muscarinic acetylcholine receptor subtype 1 expressed in CHO cells by calcium mobilization assay. In kind it is functional, cell-based. The method in brief: as §1

For experiment [7], the target named is T6, Muscarinic acetylcholine receptor M1 (Homo sapiens) (UniProt P11229).
T6 sequence (whole entry): T5 sequence (P08482 whole entry) with V5A, S254T, S309P, K320R, G337A, V413I
The experiment can be described thus: Activity at human muscarinic acetylcholine receptor subtype 1 expressed in CHO cells by calcium mobilization assay relative to acetylcholine. Type of experiment: functional, cell-based. In a few lines:
as §1

Experiment [8] addresses T3, Muscarinic acetylcholine receptor M5 (Homo sapiens). The experiment can be described thus: Positive allosteric modulator activity at human muscarinic acetylcholine receptor subtype 5 expressed in CHO cell membranes assessed as fold shift in acetylcholine binding affinity by [3H]NMS binding based scintillation counting method.

Residue numbers refer to the chain shown, from its start. A value given as a limit tells only on which side of the number the result lay.

Muscarinic acetylcholine receptor M3, sequence (P08483 whole entry): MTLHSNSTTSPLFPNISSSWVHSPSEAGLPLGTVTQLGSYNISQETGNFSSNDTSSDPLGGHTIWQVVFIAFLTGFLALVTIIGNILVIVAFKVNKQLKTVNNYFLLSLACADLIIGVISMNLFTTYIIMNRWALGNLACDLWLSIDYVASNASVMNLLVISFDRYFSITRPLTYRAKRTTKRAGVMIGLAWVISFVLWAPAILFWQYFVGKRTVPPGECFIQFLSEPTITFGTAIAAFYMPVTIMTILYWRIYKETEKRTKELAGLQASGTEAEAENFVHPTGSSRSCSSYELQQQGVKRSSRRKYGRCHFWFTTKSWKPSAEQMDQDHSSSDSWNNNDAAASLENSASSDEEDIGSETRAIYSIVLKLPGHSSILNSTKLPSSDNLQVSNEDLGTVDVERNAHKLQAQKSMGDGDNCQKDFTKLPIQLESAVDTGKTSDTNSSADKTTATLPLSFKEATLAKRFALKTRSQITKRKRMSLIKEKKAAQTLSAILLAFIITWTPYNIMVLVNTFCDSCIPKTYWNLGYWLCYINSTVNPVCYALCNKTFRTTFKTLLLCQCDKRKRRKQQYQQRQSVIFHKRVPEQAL

For `CCN(Cc1ccccc1C(F)(F)F)C(=O)C1CCN(S(=O)(=O)c2ccc3[nH]ncc3c2)CC1`, the half-maximal effective concentration (EC50) (usually the concentration that produces a half-maximal response) was 3.1 µM in experiment [1]; more than 30 µM in experiment [2]; 0.19 µM in experiment [3]; more than 30 µM in experiment [5]; 2 µM in experiment [6]. The %max in experiment [4] stood at 97.1%; in experiment [7], 52%. Further, the fold change (FC) in experiment [8] was determined as 15.
